Results: ChEMBL document CHEMBL3774381, “Discovery of Novel and Orally Bioavailable Inhibitors of PI3 Kinase Based on Indazole Substituted Morpholino-Triazines” (ACS Med Chem Lett, 2015)

Tests used:
[1] = system: A2780; assay: Antiproliferative activity against human A2780 cells assessed as reduction in cell viability after 48 hrs by MTT assay; type: functional, cell-based; details: A2780, 48 h
Method in brief: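 Cellular EC50 was determined in the A2780 ovarian cancer line, with a coefficient of variation below 5%.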

[2] = molecular target: Phosphatidylinositol 4,5-bisphosphate 3-kinase catalytic subunit alpha isoform (Homo sapiens, UniProt P42336); assay: Inhibition of human recombinant PI3K-alpha using phosphatidylinositol biphosphate as substrate preincubated for 15 mins followed by substrate addition measured after 60 mins by HTRF assay
Chain of Phosphatidylinositol 4,5-bisphosphate 3-kinase catalytic subunit alpha isoform (P42336 whole entry, canonical isoform): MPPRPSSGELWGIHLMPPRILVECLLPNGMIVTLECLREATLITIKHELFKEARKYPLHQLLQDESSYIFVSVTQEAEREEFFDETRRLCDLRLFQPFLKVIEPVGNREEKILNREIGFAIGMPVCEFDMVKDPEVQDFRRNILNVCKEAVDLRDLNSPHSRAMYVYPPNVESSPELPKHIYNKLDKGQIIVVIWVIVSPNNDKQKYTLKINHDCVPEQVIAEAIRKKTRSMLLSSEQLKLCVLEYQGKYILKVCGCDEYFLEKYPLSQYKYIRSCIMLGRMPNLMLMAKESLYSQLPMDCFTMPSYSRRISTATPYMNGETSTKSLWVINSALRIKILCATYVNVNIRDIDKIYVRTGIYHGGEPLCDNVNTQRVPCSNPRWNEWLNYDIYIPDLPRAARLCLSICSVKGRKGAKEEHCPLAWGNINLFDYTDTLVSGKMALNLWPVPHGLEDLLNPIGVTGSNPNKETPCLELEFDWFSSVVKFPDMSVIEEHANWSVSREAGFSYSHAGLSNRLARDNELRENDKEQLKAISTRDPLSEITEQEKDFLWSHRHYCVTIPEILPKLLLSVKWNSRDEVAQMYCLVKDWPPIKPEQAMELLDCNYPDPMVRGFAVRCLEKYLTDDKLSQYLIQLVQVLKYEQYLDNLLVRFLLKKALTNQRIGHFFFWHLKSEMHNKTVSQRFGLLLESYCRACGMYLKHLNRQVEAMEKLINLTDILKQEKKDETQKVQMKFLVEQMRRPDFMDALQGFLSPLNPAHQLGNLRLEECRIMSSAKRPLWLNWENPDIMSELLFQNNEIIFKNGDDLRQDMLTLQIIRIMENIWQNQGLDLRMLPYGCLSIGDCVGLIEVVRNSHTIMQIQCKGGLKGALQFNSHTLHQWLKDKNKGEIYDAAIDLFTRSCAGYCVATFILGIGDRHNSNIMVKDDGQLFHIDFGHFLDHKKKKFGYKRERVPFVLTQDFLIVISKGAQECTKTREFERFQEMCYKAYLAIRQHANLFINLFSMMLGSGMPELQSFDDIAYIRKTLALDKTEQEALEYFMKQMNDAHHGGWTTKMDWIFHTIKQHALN

[3] = Metabolic stability in dog liver microsomes assessed as parent compound remaining at 10 uM after 2 hrs by HPLC analysis in presence of NADPH; type: ADME, Canis lupus familiaris; details: read-out: Stability
Method in brief: (§1)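 Compound was incubated with isolated human, dog or mouse liver microsomes for 2 h. Parent concentration was followed by HPLC at 0, 0.5, 1 and 2 h, and the 2 h value is reported as remaining parent.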

[4] = Metabolic stability in human liver microsomes assessed as parent compound remaining at 10 uM after 2 hrs by HPLC analysis in presence of NADPH; type: ADME; details: read-out: Stability; method in brief: as §1
[5] = Metabolic stability in mouse liver microsomes assessed as parent compound remaining at 10 uM after 2 hrs by HPLC analysis in presence of NADPH; type: ADME; details: read-out: Stability; method in brief: as §1
[6] = molecular target: T1, Cytochrome P450 3A4 (Homo sapiens, UniProt P08684); assay: Inhibition of CYP3A4 (unknown origin) at 10 uM; type: ADME
T1 sequence (P08684 whole entry): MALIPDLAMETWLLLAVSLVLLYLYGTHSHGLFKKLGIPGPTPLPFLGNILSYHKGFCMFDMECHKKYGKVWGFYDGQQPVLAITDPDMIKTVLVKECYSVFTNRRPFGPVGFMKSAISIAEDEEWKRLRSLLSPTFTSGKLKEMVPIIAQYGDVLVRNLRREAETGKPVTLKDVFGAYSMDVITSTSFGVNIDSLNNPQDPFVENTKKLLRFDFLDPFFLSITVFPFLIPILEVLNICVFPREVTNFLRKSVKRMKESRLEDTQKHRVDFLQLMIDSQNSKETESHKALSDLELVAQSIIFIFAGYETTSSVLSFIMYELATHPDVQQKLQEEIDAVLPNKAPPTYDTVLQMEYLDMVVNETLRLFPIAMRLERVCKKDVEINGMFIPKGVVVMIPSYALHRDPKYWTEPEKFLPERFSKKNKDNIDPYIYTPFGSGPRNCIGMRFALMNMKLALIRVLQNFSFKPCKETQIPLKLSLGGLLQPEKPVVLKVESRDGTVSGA
Method in brief: (§2)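 Inhibition of CYP3A4, CYP2C19 and CYP2D6 activity was screened with test compound at 10 μM.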

[7] = molecular target: T2, Cytochrome P450 2C19 (Homo sapiens, UniProt P33261); assay: Inhibition of CYP2C19 (unknown origin) at 10 uM; type: ADME; method in brief: as §2
T2 sequence (P33261 whole entry): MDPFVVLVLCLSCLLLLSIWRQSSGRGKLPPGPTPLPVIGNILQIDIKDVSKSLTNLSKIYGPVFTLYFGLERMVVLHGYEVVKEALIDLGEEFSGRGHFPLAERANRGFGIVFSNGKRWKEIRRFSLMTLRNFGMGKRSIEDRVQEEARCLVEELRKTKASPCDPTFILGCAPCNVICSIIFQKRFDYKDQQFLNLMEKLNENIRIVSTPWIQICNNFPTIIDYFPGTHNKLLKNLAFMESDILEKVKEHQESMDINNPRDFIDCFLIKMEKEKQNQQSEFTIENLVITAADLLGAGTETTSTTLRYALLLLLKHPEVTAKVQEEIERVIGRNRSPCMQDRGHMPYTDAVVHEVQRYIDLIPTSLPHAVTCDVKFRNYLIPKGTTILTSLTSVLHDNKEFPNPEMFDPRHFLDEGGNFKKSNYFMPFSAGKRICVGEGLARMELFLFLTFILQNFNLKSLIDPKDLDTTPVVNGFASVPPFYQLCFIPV

[8] = molecular target: T3, Cytochrome P450 2D6 (Homo sapiens, UniProt P10635); assay: Inhibition of CYP2D6 (unknown origin) at 10 uM; type: ADME; method in brief: as §2
T3 sequence (P10635 whole entry): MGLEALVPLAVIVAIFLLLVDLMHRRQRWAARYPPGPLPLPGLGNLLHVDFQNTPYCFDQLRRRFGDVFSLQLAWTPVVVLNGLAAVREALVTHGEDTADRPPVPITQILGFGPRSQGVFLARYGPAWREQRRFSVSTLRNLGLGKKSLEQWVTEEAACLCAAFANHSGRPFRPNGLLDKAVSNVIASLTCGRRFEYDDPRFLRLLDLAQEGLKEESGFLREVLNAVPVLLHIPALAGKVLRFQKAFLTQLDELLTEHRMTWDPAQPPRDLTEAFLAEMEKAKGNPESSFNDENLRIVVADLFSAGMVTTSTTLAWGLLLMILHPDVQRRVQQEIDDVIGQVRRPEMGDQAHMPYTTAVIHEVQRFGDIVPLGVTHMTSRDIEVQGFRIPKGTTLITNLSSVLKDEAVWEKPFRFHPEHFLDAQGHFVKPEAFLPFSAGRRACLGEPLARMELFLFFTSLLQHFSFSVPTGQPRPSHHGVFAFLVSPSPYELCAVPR

[9] = molecular target: T1, Cytochrome P450 3A4; assay: Inhibition of CYP3A4 (unknown origin); type: ADME
[10] = molecular target: T2, Cytochrome P450 2C19; assay: Inhibition of CYP2C19 (unknown origin); type: ADME; method in brief: as §2
[11] = molecular target: T3, Cytochrome P450 2D6; assay: Inhibition of CYP2D6 (unknown origin); type: ADME; method in brief: as §2
[12] = Tmax in Swiss mouse plasma at 3 mg/kg, po after 0.16 to 8 hrs by LC-MS analysis; type: ADME, organism-based
Method in brief: (§3)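 Single oral doses of 1, 3 and 10 mpk were given to mice in a dose-ranging study, with the 3 mpk screen run in Swiss mice. Plasma tmax, Cmax, AUC and elimination t1/2 were derived from each dose group.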

[13] = Cmax in Swiss mouse plasma at 3 mg/kg, po after 0.16 to 8 hrs by LC-MS analysis; type: ADME, organism-based; design: dose 3 mg/kg, route oral; method in brief: as §3
[14] = AUC in Swiss mouse plasma at 3 mg/kg, po after 0.16 to 8 hrs by LC-MS analysis; type: ADME, organism-based; design: time lower 0.16 hr, dose 3 mg/kg, time upper 8 hr, route oral; method in brief: as §3
[15] = Elimination half life in Swiss mouse plasma at 3 mg/kg, po after 0.16 to 8 hrs by LC-MS analysis; type: ADME, organism-based; details: read-out: beta t1/2 (converted); method in brief: as §3
[16] = Tmax in Swiss mouse plasma at 1 mg/kg, po after 0.16 to 8 hrs by LC-MS analysis; type: ADME, organism-based; method in brief: as §3
[17] = Cmax in Swiss mouse plasma at 1 mg/kg, po after 0.16 to 8 hrs by LC-MS analysis; type: ADME, organism-based; design: dose 1 mg/kg, route oral; method in brief: as §3
[18] = AUC in Swiss mouse plasma at 1 mg/kg, po after 0.16 to 8 hrs by LC-MS analysis; type: ADME, organism-based; design: dose 1 mg/kg, time 0.16-8 hr, route oral
[19] = Elimination half life in Swiss mouse plasma at 1 mg/kg, po after 0.16 to 8 hrs by LC-MS analysis; type: ADME, organism-based; details: read-out: beta t1/2 (converted)
[20] = Tmax in Swiss mouse plasma at 10 mg/kg, po after 0.16 to 8 hrs by LC-MS analysis; type: ADME, organism-based; method in brief: as §3
[21] = Cmax in Swiss mouse plasma at 10 mg/kg, po after 0.16 to 8 hrs by LC-MS analysis; type: ADME, organism-based; design: dose 10 mg/kg, route oral; method in brief: as §3
[22] = AUC in Swiss mouse plasma at 10 mg/kg, po after 0.16 to 8 hrs by LC-MS analysis; type: ADME, organism-based; design: dose 10 mg/kg, time 0.16-8 hr, route oral; method in brief: as §3
[23] = Elimination half life in Swiss mouse plasma at 10 mg/kg, po after 0.16 to 8 hrs by LC-MS analysis; type: ADME, organism-based; details: read-out: beta t1/2 (converted); method in brief: as §3
[24] = system: Mus musculus; assay: Toxicity in Swiss mouse assessed as body weight loss at 30 mg/kg, po bid for 5 days; type: organism-based; details: in vivo, 120 h
Method in brief: (§4)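 Swiss mice were dosed orally at 30 mpk BID for 5 consecutive days. Body weight, body temperature (hyper- or hypothermia), body coat and level of physical activity were monitored throughout.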

[25] = system: Mus musculus; assay: Toxicity in Swiss mouse assessed as hyperthermia at 30 mg/kg, po bid for 5 days; type: organism-based; details: in vivo, 120 h; method in brief: as §4
[26] = system: Mus musculus; assay: Toxicity in Swiss mouse assessed as hypothermia at 30 mg/kg, po bid for 5 days; type: organism-based; details: in vivo, 120 h; method in brief: as §4
[27] = system: Mus musculus; assay: Toxicity in Swiss mouse assessed as changes in body coat at 30 mg/kg, po bid for 5 days; type: organism-based; details: in vivo, 120 h; method in brief: as §4
[28] = system: Mus musculus; assay: Toxicity in Swiss mouse assessed as reduced physical activity at 30 mg/kg, po bid for 5 days; type: organism-based; details: in vivo, 120 h; method in brief: as §4

c1ccc(Nc2nc(-c3cccc4[nH]ncc34)nc(N3CCOCC3)n2)cc1
EC50 [1]: 3690 nM | IC50 [2]: 800 nM

CN(CC(=O)O)c1nc(-c2cccc(O)c2)nc(N2CCOCC2)n1
IC50 [2]: 10000 nM

Nc1nc(-c2cccc(O)c2)nc(N2CCOCC2)n1
IC50 [2]: 680 nM

CNC(=O)CNc1nc(-c2cccc(O)c2)nc(N2CCOCC2)n1
IC50 [2]: 730 nM

O=C1CN(c2nc(-c3cccc4[nH]ncc34)nc(N3CCOCC3)n2)CCN1
EC50 [1]: 3970 nM | IC50 [2]: 400 nM

NC(=O)CNc1nc(-c2cccc(O)c2)nc(N2CCOCC2)n1
IC50 [2]: 740 nM

CN(C)C(=O)c1ccc(Oc2nc(-c3cccc4[nH]ncc34)nc(N3CCOCC3)n2)cc1
remaining at 2 h, 10 µM [3]: 83.8% | remaining at 2 h, 10 µM [4]: 101% | EC50 [1]: 520 nM | IC50 [2]: 60 nM | remaining at 2 h, 10 µM [5]: 45.6% | inhibition (INH) [6]: Not Active | inhibition (INH) [7]: Not Active | inhibition (INH) [8]: Not Active | IC50 [9]: > 15000 nM | IC50 [10]: > 10000 nM | IC50 [11]: > 10000 nM | Tmax [12]: 1 h | Cmax [13]: 1240 nM | AUC [14]: 5.25 µM·h | half-life [15]: 4.86 h | Tmax [16]: 1 h | Cmax [17]: 360 nM | AUC [18]: 2.12 µM·h | half-life [19]: 6.93 h | Tmax [20]: 2.33 h | Cmax [21]: 1800 nM | AUC [22]: 9.79 µM·h | half-life [23]: 6.87 h | Activity [24]: Non-toxic | Activity [25]: Non-toxic | Activity [26]: Non-toxic | Activity [27]: Non-toxic | Activity [28]: Non-toxic

CN(C)C(=O)CNc1nc(-c2cncc(O)c2)nc(N2CCOCC2)n1
IC50 [2]: 1600 nM

CN(C)C(=O)c1sccc1Nc1nc(-c2cccc3[nH]ncc23)nc(N2CCOCC2)n1
EC50 [1]: 1900 nM | IC50 [2]: 200 nM

COc1cccc(-c2nc(NCC(=O)O)nc(N3CCOCC3)n2)c1
IC50 [2]: > 20000 nM

CN(C)C(=O)c1cccc(Nc2nc(-c3cccc4[nH]ncc34)nc(N3CCOCC3)n2)c1
EC50 [1]: 800 nM | IC50 [2]: 60 nM

CN(C)C(=O)CNc1nc(-c2cccc(C(N)=O)c2)nc(N2CCOCC2)n1
IC50 [2]: > 20000 nM

CN(C)C(=O)N1CCC(Oc2nc(-c3cccc4[nH]ncc34)nc(N3CCOCC3)n2)CC1
remaining at 2 h, 10 µM [4]: 80.7% | EC50 [1]: 720 nM | IC50 [2]: 60 nM | remaining at 2 h, 10 µM [5]: 24.8% | inhibition (INH) [6]: Not Active | inhibition (INH) [7]: Not Active | inhibition (INH) [8]: Not Active | IC50 [9]: > 15000 nM | IC50 [10]: > 10000 nM | IC50 [11]: > 10000 nM

CN(C)C(=O)CNc1nc(-c2cccc(O)c2)nc(N2CCOCC2)n1
IC50 [2]: 540 nM

CNc1cccc(Nc2nc(-c3cccc4[nH]ncc34)nc(N3CCOCC3)n2)c1
EC50 [1]: 850 nM

Nc1cccc(-c2nc(NCC(=O)O)nc(N3CCOCC3)n2)c1
IC50 [2]: > 10000 nM

NC(=O)c1cccc(Oc2nc(-c3cccc4[nH]ncc34)nc(N3CCOCC3)n2)c1
EC50 [1]: 3220 nM | IC50 [2]: 270 nM

O=C1CCN(c2nc(-c3cccc4[nH]ncc34)nc(N3CCOCC3)n2)CCN1
EC50 [1]: 2640 nM | IC50 [2]: 200 nM

O=C(O)CNc1nc(-c2ccccc2)nc(N2CCOCC2)n1
IC50 [2]: > 20000 nM

CN(C)C(=O)CNc1nc(-c2cccc3c2CCC3O)nc(N2CCOCC2)n1 (stereo unspecified)
IC50 [2]: > 20000 nM

CN(C)C(=O)CCNc1nc(-c2cccc3[nH]ncc23)nc(N2CCOCC2)n1
EC50 [1]: 6380 nM | IC50 [2]: 600 nM

NC(=O)c1cccc(Nc2nc(-c3cccc4[nH]ncc34)nc(N3CCOCC3)n2)c1
EC50 [1]: 820 nM | IC50 [2]: 80 nM

CN(C)C(=O)c1cc(Oc2nc(-c3cccc4[nH]ncc34)nc(N3CCOCC3)n2)cs1
EC50 [1]: 1400 nM | IC50 [2]: 100 nM

COC(=O)CNc1nc(-c2cccc(O)c2)nc(N2CCOCC2)n1
IC50 [2]: 1180 nM

CN(C)C(=O)CNc1nc(-c2cccc3[nH]ncc23)nc(N2CCOCC2)n1
IC50 [2]: 1100 nM

CN(C)C(=O)[C@H]1CC[C@H](Oc2nc(-c3cccc4[nH]ncc34)nc(N3CCOCC3)n2)CC1
remaining at 2 h, 10 µM [4]: 99% | EC50 [1]: 680 nM | IC50 [2]: 60 nM | remaining at 2 h, 10 µM [5]: 27.3% | inhibition (INH) [6]: Not Active | inhibition (INH) [7]: Not Active | inhibition (INH) [8]: Not Active | IC50 [9]: > 15000 nM | IC50 [10]: > 10000 nM | IC50 [11]: > 10000 nM

CS(=O)(=O)N1CCN(C(=O)CNc2nc(-c3cccc(O)c3)nc(N3CCOCC3)n2)CC1
IC50 [2]: 1060 nM
